Experimental data from ChEMBL document CHEMBL2150887, “Design, Prins-cyclization reaction promoting diastereoselective synthesis of 10 new tetrahydropyran derivatives and in vivo antinociceptive evaluations” (Eur J Med Chem, 2012).
Activity calls are given as the source filed them. No cut-off for these calls is given here.

Legend:
Mus musculus [1] = assay: Antinociceptive activity in Swiss albino mouse assessed as inhibition of acetic-acid induced abdominal writhing at 30 mg/kg, po administered prior to acetic-acid challenge measured after 30 mins relative to untreated-control; type: functional; conditions: Abdomen, 0.5 h
Outline: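 Male Albino-Swiss mice (20-24 g), n = 6, were pretreated orally at 30 mg/kg in 5% ethyl acetate vehicle (5 mL/kg). Writhing was induced with 1.2% (v/v) acetic acid i.p. Writhes (abdominal contraction, body stretching, hind-limb extension) were counted for 30 min starting immediately after injection and compared with the control group. ANOVA/Bonferroni, P < 0.05.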

Mus musculus [2] = assay: Antinociceptive activity in Swiss albino mouse assessed as increase in tail-flick latency at 30 mg/kg, po measured up to 120 mins relative to untreated-control; type: functional, organism-based; parameters: dose 30 mg/kg
Outline: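 Male Albino-Swiss mice (20-24 g), n = 6 per group, given 30 mg/kg p.o. as a suspension in 5% ethyl acetate vehicle (5 mL/kg). Tail-flick latency was measured every 20 min: two pre-dose readings were averaged as baseline, then six post-dose readings. Results are expressed as % increase over baseline and as AUC from 20-120 min. ANOVA with Bonferroni test, P < 0.05.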

Mus musculus [3] = assay: Toxicity in Swiss albino mouse assessed as hyperventilation up to 2000 mg/kg, po measured from 5 hrs post-dose to 14 days relative to untreated-control; type: organism-based; parameters: dose 2000 mg/kg, route oral; conditions: in vivo
Outline: (§1)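 Acute toxicity followed WHO and OECD guidelines. Male Albino-Swiss mice received single oral doses increasing up to 2000 mg/kg. Behaviour (disorientation, hyperactivity, piloerection, hyperventilation) was observed from 5 h after dosing and then daily until day 14. LD50 was estimated by nonlinear regression of % deaths against dose.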

Mus musculus [4] = assay: Neurotoxicity in Swiss albino mouse assessed as alteration in motor activity at 30 mg/kg, po administered 60 mins prior to testing measured for 5 mins by open field test relative to untreated-control; type: toxicity, organism-based; parameters: dose 30 mg/kg, route oral; conditions: in vivo
Outline: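 Male Albino-Swiss mice, n = 6, received 30 mg/kg p.o. or vehicle. Sixty minutes after dosing, each mouse was placed alone in a chamber whose floor was divided into 50 squares of 5 × 5 cm. Squares crossed were counted over 5 min.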

Mus musculus [5] = assay: Neurotoxicity in Swiss albino mouse assessed as alteration in motor activity at 30 mg/kg, po administered 60 mins prior to testing measured for 5 mins by rotarod test relative to untreated-control; type: toxicity, organism-based; parameters: dose 30 mg/kg, route oral; conditions: in vivo
Outline: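 Mice were trained twice the day before to stay 5 min on a rotarod turning at 10 rev/min. Twenty-four hours later they received 30 mg/kg p.o. or vehicle. Sixty minutes after dosing they were placed on the roller for 5 min, and the number of falls was recorded as the neurological deficit.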

Mus musculus [6] = assay: Toxicity in Swiss albino mouse assessed as hyperactivity up to 2000 mg/kg, po measured from 5 hrs post-dose to 14 days relative to untreated-control; type: organism-based; parameters: dose 2000 mg/kg, route oral; conditions: in vivo; outline: as §1
Mus musculus [7] = assay: Toxicity in Swiss albino mouse assessed as disorientation up to 2000 mg/kg, po measured from 5 hrs post-dose to 14 days relative to untreated-control; type: organism-based; parameters: dose 2000 mg/kg, route oral; conditions: in vivo; outline: as §1
[8] = Toxicity in po dosed Swiss albino mouse; type: organism-based; conditions: in vivo
Outline: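 Acute oral toxicity per WHO and OECD guidelines. Male Albino-Swiss mice (20–24 g), 6 per group, held at 20 ± 2 °C on a 12 h light/dark cycle. Given single oral doses rising to 2000 mg/kg, as a suspension in 5% ethyl acetate at 5 mL/kg. Behaviour watched from 5 h after dosing, then daily to day 14. LD50 from nonlinear regression of percent deaths against dose.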

Mus musculus [9] = assay: Toxicity in Swiss albino mouse assessed as piloerection up to 2000 mg/kg, po measured from 5 hrs post-dose to 14 days relative to untreated-control; type: organism-based; parameters: dose 2000 mg/kg, route oral; conditions: in vivo; outline: as §1
Mus musculus [10] = assay: Antinociceptive activity in mouse assessed as inhibition of acetic-acid induced abdominal writhing at 50 mg/kg administered 60 mins prior to acetic-acid challenge; type: functional; conditions: Abdomen

Row | SMILES | inhibition in vivo at 30 mg/kg (Mus musculus [1]) [%] | Activity (Mus musculus [2]) | Activity (Mus musculus [3]) | Activity (Mus musculus [4]) | Activity (Mus musculus [5]) | Activity (Mus musculus [6]) | Activity (Mus musculus [7]) | LD50 [8] [mg/kg] | Activity (Mus musculus [9]) | inhibition in vivo at 50 mg/kg (Mus musculus [10]) [%]
1 | O=C(O)[C@H]1CCC[C@@H](c2cccc3ccccc23)O1 (relative stereo) | 49 | Active | Non-toxic | Non-toxic | Non-toxic | Non-toxic | Non-toxic | > 2000 | Non-toxic | 
2 | CC[C@@H]1CCC[C@H](C(=O)O)O1 (racemic) | 14.1 | Active | Non-toxic | Non-toxic | Non-toxic | Non-toxic | Non-toxic | > 2000 | Non-toxic | 15
3 | CC(C)C(=O)OC[C@H]1C[C@@H](Cl)C[C@@H](c2ccc3ccccc3c2)O1 (relative stereo) | 44.4 | Active | Non-toxic | Non-toxic | Non-toxic | Non-toxic | Non-toxic | > 2000 | Non-toxic | 
4 | O=C(O)[C@H]1C[C@@H](Cl)C[C@@H](c2ccc3ccccc3c2)O1 (relative stereo) | 28.1 | Active | Non-toxic | Non-toxic | Non-toxic | Non-toxic | Non-toxic | > 2000 | Non-toxic | 
5 | OC[C@H]1C[C@@H](Cl)C[C@@H](c2cccc3ccccc23)O1 (relative stereo) | 87.5 | Active | Non-toxic | Non-toxic | Non-toxic | Non-toxic | Non-toxic | > 2000 | Non-toxic | 
6 | O=C(O)[C@H]1CCC[C@@H](c2ccc3ccccc3c2)O1 | 43.1 | Active | Non-toxic | Non-toxic | Non-toxic | Non-toxic | Non-toxic | > 2000 | Non-toxic | 
7 | CC(C)C(=O)OC[C@H]1C[C@@H](Cl)C[C@@H](c2cccc3ccccc23)O1 (relative stereo) | 38.4 | Active | Non-toxic | Non-toxic | Non-toxic | Non-toxic | Non-toxic | > 2000 | Non-toxic | 
8 | OC[C@H]1CCC[C@@H](c2ccc3ccccc3c2)O1 (relative stereo) | 55.7 | Active | Non-toxic | Non-toxic | Non-toxic | Non-toxic | Non-toxic | > 2000 | Non-toxic | 
9 | OC[C@H]1CCC[C@@H](c2cccc3ccccc23)O1 (relative stereo) | 39.2 | Active | Non-toxic | Non-toxic | Non-toxic | Non-toxic | Non-toxic | > 2000 | Non-toxic | 
10 | OC[C@H]1C[C@@H](Cl)C[C@@H](c2ccc3ccccc3c2)O1 (relative stereo) | 46.6 | Active | Non-toxic | Non-toxic | Non-toxic | Non-toxic | Non-toxic | > 2000 | Non-toxic | 
11 | O=C(O)[C@H]1C[C@@H](Cl)C[C@@H](c2cccc3ccccc23)O1 (relative stereo) | 54.4 | inactive | Non-toxic | Non-toxic | Non-toxic | Non-toxic | Non-toxic | > 2000 | Non-toxic | 
